Legend:
[1] = comparison CNS drug; no reference given; cited from earlier work
MC65 cells [2] = experiment: Cellular ROS assay with CM-H2DCFDA in MC65 cells; assay type: cell-based; settings: CM-H2DCFDA fluorescence, TC- condition, n = 7-8
Procedure, shortened: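 MC65 cells kept in 1 μg/mL tetracycline were washed extensively and plated at 2.5×10^4 cells/well in serum-free, phenol-red-free Opti-MEM without tetracycline. For ROS, cells were PBS-washed, loaded with CM-H2DCFDA and incubated 40 min. Random fluorescence photomicrographs were taken per condition, and intensity was quantified by image analysis, blinded to investigator.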

MC65 cells [3] = settings: cited from earlier work

| Structure (SMILES) | Log Doct [1] | ROS production of MC65 cells (MC65 cells [2]) | MC65 cell death (MC65 cells [3]) |
| --- | --- | --- | --- |
| CN(C)CCC(c1ccc(Cl)cc1)c1ccccn1 (stereo not drawn) [chlorpheniramine] | 1.25 |  |  |
| Cc1c(C)c2c(c(C)c1O)CC[C@@](C)(CCC[C@H](C)CCC[C@H](C)CCCC(C)C)O2 [α-tocopherol] |  | reduced | blocked |

Reference: article PMC5438482 (Journal of Alzheimer's Disease, 2017)
